Laboratory results as given in ChEMBL document CHEMBL4118027, “Preussilides A-F, Bicyclic Polyketides from the Endophytic Fungus Preussia similis with Antiproliferative Activity” (J Nat Prod, 2017).
In brackets after ≈: the same amount, converted by molar mass. Activity calls are given as the source filed them. The rule behind the calls is not given here.

Experiments:
[1] = system: L929; test: Cytotoxicity against mouse L929 cells assessed as reduction in cell viability after 5 days by MTT assay; format: functional, cell-based; details: L929, 120 h
In short: (§1)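 MTT viability assay run over 5 days on a panel of eight lines (L929, KB3.1, A431, A549, SKOV-3, PC-3, MCF-7, U2OS). IC50 values were derived.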

[2] = system: A-431; test: Cytotoxicity against human A431 cells assessed as reduction in cell viability after 5 days by MTT assay; format: functional, cell-based; details: A-431, 120 h; in short: as §1
[3] = system: A549; test: Cytotoxicity against human A549 cells assessed as reduction in cell viability after 5 days by MTT assay; format: functional, cell-based; details: A549, 120 h; in short: as §1
[4] = system: SK-OV-3; test: Cytotoxicity against human SKOV3 cells assessed as reduction in cell viability after 5 days by MTT assay; format: functional, cell-based; details: SK-OV-3, 120 h; in short: as §1
[5] = system: PC-3; test: Cytotoxicity against human PC3 cells assessed as reduction in cell viability after 5 days by MTT assay; format: functional, cell-based; details: PC-3, 120 h; in short: as §1
[6] = system: U2OS; test: Cytotoxicity against human U2OS cells assessed as reduction in cell viability after 5 days by MTT assay; format: functional, cell-based; details: 120 h; in short: as §1
[7] = system: Aspergillus fumigatus; test: Antifungal activity against Aspergillus fumigatus DSM 819 by serial dilution method; format: functional
[8] = system: Sclerotinia sclerotiorum; test: Antifungal activity against Sclerotinia sclerotiorum DSM 1946 at 100 ug/disk after 5 days by disk diffusion assay; format: functional; details: DSM 1946, 120 h, read-out: IZ
In short: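 Disk diffusion on YMG medium seeded with a mycelial suspension of the non-sporulating test fungus. Paper disks carried […] compound. Nystatin at 20 μg/disk was the positive control. Inhibition zone diameter (mm) was read after 5 days.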

[9] = system: Micrococcus luteus; test: Antibacterial activity against Micrococcus luteus DSM 1790 by serial dilution method; format: functional, organism-based
[10] = system: Bacillus subtilis; test: Antibacterial activity against Bacillus subtilis DSM 10 by serial dilution method; format: functional, organism-based
[11] = system: Staphylococcus aureus; test: Antibacterial activity against Staphylococcus aureus DSM 346 by serial dilution method; format: functional, organism-based
[12] = system: Mycolicibacterium smegmatis; test: Antibacterial activity against Mycobacterium smegmatis ATCC 700084 by serial dilution method; format: functional, organism-based
[13] = system: Escherichia coli; test: Antibacterial activity against Escherichia coli DSM 498 by serial dilution method; format: functional, organism-based
[14] = system: Pseudomonas aeruginosa; test: Antibacterial activity against Pseudomonas aeruginosa PA14 by serial dilution method; format: functional, organism-based
[15] = system: Chromobacterium violaceum; test: Antibacterial activity against Chromobacterium violaceum DSM 30191 by serial dilution method; format: functional, organism-based
[16] = system: Candida albicans; test: Antifungal activity against Candida albicans DSM 1665 by serial dilution method; format: functional, organism-based
[17] = system: Rhodotorula glutinis; test: Antifungal activity against Rhodotorula glutinis DSM 10134 by serial dilution method; format: functional, organism-based
[18] = system: Wickerhamomyces anomalus; test: Antifungal activity against Pichia anomala DSM 6766 by serial dilution method; format: functional, organism-based
[19] = system: Schizosaccharomyces pombe; test: Antifungal activity against Schizosaccharomyces pombe DSM 70572 by serial dilution method; format: functional, organism-based
[20] = system: Yamadazyma tenuis; test: Antifungal activity against Candida tenuis MUCL 29892 by serial dilution method; format: functional, organism-based
[21] = system: Mucor hiemalis; test: Antifungal activity against Mucor hiemalis DSM 2656 by serial dilution method; format: functional, organism-based
[22] = system: Caenorhabditis elegans; test: Nematicidal activity against Caenorhabditis elegans up to 100 ug/ml; format: functional, organism-based
[23] = system: Setaria italica; test: Phytotoxicity against Setaria italica assessed as inhibition of seedling germination at 100 ug/disk; format: functional, organism-based
[24] = system: L929; test: Induction of nuclear fragmentation in mouse L929 cells at cytotoxic IC50 by DAPI staining based microscopic method; format: functional, cell-based
[25] = system: U2OS; test: Induction of morphological changes in human U2OS cells assessed as multipolar and duplicated spindle formation at 0.25 to 5 ug/ml after 24 hrs by DAPI staining based immunofluorescence microscopic method; format: functional, cell-based
In short: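 U2OS in DMEM (4.5 g/L glucose, 10% FBS), 37 °C, 7% CO2, seeded 3 × 10^4/well on fibronectin-coated coverslips and adhered 16 h. Treated 24 h at 0.25, 0.5, 2.5, 5 or 10 μg/mL (diluted from 1 mg/mL DMSO stock), DMSO control. Fixed in 4% PFA/PBS 20 min; anti-α-tubulin (DM1A), phalloidin-Alexa 488 and DNA stain; immunofluorescence imaging.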

[26] = system: U2OS; test: Cell cycle arrest in human U2OS cells assessed as small cells with reduced nuclear size at 5 ug/ml after 18 hrs by propidium iodide staining based flow cytometry (reference value: 0.19%); format: functional; set-up: scale not given: the % may be the effect or the level left
In short: (§2)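 U2OS were seeded at 7 × 10^5/well in six-well plates and exposed to 5 or 10 μg/mL for 18 h after spreading, with untreated and DMSO mock controls. Cells were trypsinized, fixed in 2% PFA/PBS, then in ice-cold methanol 30 min. Staining: anti-tubulin/anti-lamin antibodies plus RNase A and propidium iodide. Flow cytometry assigned G1, S, G2-M and sub-G1 by DNA content.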

[27] = system: U2OS; test: Cell cycle arrest in human U2OS cells assessed as small cells with reduced nuclear size at 10 ug/ml after 18 hrs by propidium iodide staining based flow cytometry (reference value: 0.19%); format: functional; set-up: scale not given: the % may be the effect or the level left; in short: as §2
[28] = system: U2OS; test: Cell cycle arrest in human U2OS cells assessed as accumulation at G1 phase at 5 ug/ml after 18 hrs by propidium iodide staining based flow cytometry (reference value: 50.1%); format: functional; in short: as §2
[29] = system: U2OS; test: Cell cycle arrest in human U2OS cells assessed as accumulation at sub-G1 phase at 5 ug/ml after 18 hrs by propidium iodide staining based flow cytometry (reference value: 0.19%); format: functional; in short: as §2
[30] = system: U2OS; test: Cell cycle arrest in human U2OS cells assessed as accumulation at G1 phase at 10 ug/ml after 18 hrs by propidium iodide staining based flow cytometry (reference value: 50.1%); format: functional; in short: as §2
[31] = system: U2OS; test: Cell cycle arrest in human U2OS cells assessed as accumulation at sub-G1 phase at 10 ug/ml after 18 hrs by propidium iodide staining based flow cytometry (reference value: 0.19%); format: functional; in short: as §2
[32] = system: U2OS; test: Cell cycle arrest in human U2OS cells assessed as accumulation at G2/M phase at 10 ug/ml after 18 hrs by propidium iodide staining based flow cytometry (reference value: 24.3%); format: functional; in short: as §2
[33] = system: U2OS; test: Induction of apoptosis in human U2OS cells assessed as tubulin fragmentation up to 10 ug/ml after 18 hrs by flow cytometry; format: functional, cell-based; in short: as §2
[34] = system: U2OS; test: Ratio of compound effect for induction of multipolar and duplicated spindle formation to compound effect for cytotoxicity for human U2OS cells; format: functional
In short: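 Spindle arm: U2OS in DMEM (4.5 g/L glucose, 10% FBS) at 37 °C, 7% CO2, on fibronectin-coated coverslips, adhered 16 h. Treated 24 h at 0.25–10 μg/mL (diluted from 1 mg/mL DMSO stock) with a DMSO control, PFA-fixed, and anti-α-tubulin immunostained to score mitotic spindles. Cytotoxicity arm: 5-day MTT. Ratio compares spindle-inducing concentration with cytotoxic concentration.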

[35] = system: U2OS; test: Induction of apoptosis in human U2OS cells assessed as caspase-3/7 cleavage at 5 ug/ml after 18 hrs by caspase-3/7 green reagent based flow cytometry (reference value: 8.04%)
[36] = system: U2OS; test: Induction of apoptosis in human U2OS cells assessed as caspase-3/7 cleavage at 10 ug/ml after 18 hrs by caspase-3/7 green reagent based flow cytometry (reference value: 8.04%)

`CC(=O)CC1=C(C)C=C2C[C@@H](C)C(=O)[C@@H](C)[C@@H]2[C@H]1/C=C(C)/C=C(C)/C=C/C(=O)O` gave an IC50 [1] of 9.1 µM, an IC50 [2] of 10.1 µM and an IC50 [3] of 22.9 µM. The IC50 [4] was 15.6 µM, the IC50 [5] was 18.4 µM and the IC50 [6] was 6.8 µM. The MIC [7] was 8.3 µg/mL (≈ 20.9 µM), the zone of inhibition at 100 µg/disc [8] was 29 mm and the Activity [9] was “inactive”. The Activity [10] was “inactive”, the Activity [11] was “inactive” and the Activity [12] was “inactive”. For the same compound, the Activity [13] was “inactive”, the Activity [14] was “inactive” and the Activity [15] was “inactive”. For the same compound, the Activity [16] was “inactive”, the Activity [17] was “inactive” and the Activity [18] was “inactive”. For the same compound, the Activity [19] was “inactive”, the Activity [20] was “inactive” and the Activity [21] was “inactive”. For the same compound, the Activity [22] was “inactive”, the Activity [23] was “inactive” and the Activity [24] was “Active”. The Activity [25] was “Active”, the Activity [26] was 1.96% and the Activity [27] was 25.5%. The Activity [28] was 56.3%, the Activity [29] was 1.14% and the Activity [30] was 50.7%. The Activity [31] was 21.9%, the Activity [32] was 10.8% and the Activity [33] was “Active”. The Ratio [34] was 10 - 20, the Activity [35] was 3.45% and the Activity [36] was 5.72%.
